Data as given in ChEMBL document CHEMBL1126988, “Quinolone antibacterials containing the new 7-[3-(1-aminoethyl)-1- pyrrolidinyl] side chain: the effects of the 1-aminoethyl moiety and its stereochemical configurations on potency and in vivo efficacy” (J Med Chem, 1993).
≈ marks a conversion by molar mass, not a printed value.

Tests used:
Format in all cases: functional
[1] = tested on: Klebsiella pneumoniae; assay: Minimum inhibitory concentration was evaluated in vitro against Klebsiella pneumoniae MGH2; settings: Klebsiella pneumoniae; read-out: MIC
In short: (§1)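 Standard microtitration broth assay against a panel of 10 Gram-positive and Gram-negative organisms. MIC read in µg/mL and averaged over multiple experiments.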

[2] = tested on: Escherichia coli; assay: Antibacterial activity against Escherichia coli Vogel after oral administration in mouse; settings: Escherichia coli, po; read-out: PD50
[3] = tested on: Streptococcus pneumoniae; assay: Minimum inhibitory concentration was evaluated in vitro against Streptococcus pneumoniae SV-1; settings: Streptococcus pneumoniae; read-out: MIC; in short: as §1
[4] = tested on: Escherichia coli; assay: Antibacterial activity against Escherichia coli Vogel after subcutaneous administration in mouse; settings: Escherichia coli, sc; read-out: PD50
[5] = tested on: Staphylococcus aureus; assay: Minimum inhibitory concentration was evaluated in vitro against Staphylococcus aureus H 228; settings: Staphylococcus aureus; read-out: MIC; in short: as §1
[6] = tested on: Streptococcus pyogenes; assay: Compounds were evaluated in vivo for antibacterial activity for mouse protection against Streptococcus pyogenes C 203 after oral administration; settings: Streptococcus pyogenes, C 203, po; read-out: PD50
[7] = tested on: Escherichia coli; assay: Antibacterial activity in vitro against Escherichia coli Vogel; settings: Escherichia coli; read-out: MIC; in short: as §1
[8] = tested on: Staphylococcus aureus; assay: Minimum inhibitory concentration was evaluated in vitro against Staphylococcus aureus UC 76; settings: Staphylococcus aureus; read-out: MIC; in short: as §1
[9] = tested on: Pseudomonas aeruginosa; assay: Minimum inhibitory concentration was evaluated in vitro against Pseudomonas aeruginosa UI-18; settings: Pseudomonas aeruginosa; read-out: MIC; in short: as §1
[10] = tested on: Enterobacter cloacae; assay: Minimum inhibitory concentration in vitro against Enterobacter cloacae MA 2646; settings: Enterobacter cloacae; read-out: MIC
[11] = tested on: Enterococcus faecalis; assay: Minimum inhibitory concentration was evaluated in vitro against Enterococcus faecalis MGH-2; settings: Enterococcus faecalis; read-out: MIC; in short: as §1
[12] = tested on: Providencia rettgeri; assay: Minimum inhibitory concentration was evaluated in vitro against Providencia rettgeri M1771; settings: Providencia rettgeri; read-out: MIC; in short: as §1
[13] = tested on: Streptococcus pyogenes; assay: Antibacterial activity measured as mouse protection against Streptococcus pyogenes C 203 after subcutaneous administration; settings: Streptococcus pyogenes, C 203, sc; read-out: PD50
[14] = tested on: Streptococcus pyogenes; assay: Minimum inhibitory concentration was evaluated in vitro against Streptococcus pyogenes C 203; settings: Streptococcus pyogenes; read-out: MIC; in short: as §1

Row | SMILES | MIC [1] | ED50 [2] | MIC [3] | ED50 [4] | MIC [5] | ED50 [6] | MIC [7] | MIC [8] | MIC [9] | MIC [10] | MIC [11] | MIC [12] | ED50 [13] | MIC [14]
1 | O=C(O)c1cn(C2CC2)c2cc(N3CCNCC3)c(F)cc2c1=O [CIPROFLOXACIN] | 0.05 µg/mL (≈ 0.151 µM) | 1 mg/kg | 1.6 µg/mL (≈ 4.83 µM) | 0.3 mg/kg | 3.1 µg/mL (≈ 9.36 µM) |  |  |  |  |  |  |  |  | 
2 | CC(N)C1CCN(c2c(F)cc3c(=O)c(C(=O)O)cn(C4CC4)c3c2F)C1 (racemic) | 0.013 µg/mL (≈ 0.0344 µM) | 2 mg/kg | 0.006 µg/mL (≈ 0.0159 µM) | 0.3 mg/kg | 0.013 µg/mL (≈ 0.0344 µM) | 0.4 mg/kg | 0.013 µg/mL (≈ 0.0344 µM) | 0.003 µg/mL (≈ 0.00795 µM) | 0.4 µg/mL (≈ 1.06 µM) | 0.013 µg/mL (≈ 0.0344 µM) | 0.006 µg/mL (≈ 0.0159 µM) | 0.025 µg/mL (≈ 0.0662 µM) | 0.1 mg/kg | 0.006 µg/mL (≈ 0.0159 µM)
3 | COc1c(N2CCC(C)(CN)C2)c(F)cc2c(=O)c(C(=O)O)cn(C3CC3)c12 (configuration not stated) | 0.2 µg/mL (≈ 0.514 µM) | 18 mg/kg | 0.013 µg/mL (≈ 0.0334 µM) | 3 mg/kg | 0.025 µg/mL (≈ 0.0642 µM) | 5 mg/kg | 0.1 µg/mL (≈ 0.257 µM) | 0.006 µg/mL (≈ 0.0154 µM) | 1.6 µg/mL (≈ 4.11 µM) | 0.1 µg/mL (≈ 0.257 µM) | 0.025 µg/mL (≈ 0.0642 µM) | 0.4 µg/mL (≈ 1.03 µM) | 1 mg/kg | 0.013 µg/mL (≈ 0.0334 µM)
4 | CCNCC1CCN(c2c(F)c(N)c3c(=O)c(C(=O)O)cn(C4CC4)c3c2F)C1 (configuration not stated) | 0.05 µg/mL (≈ 0.123 µM) | 16 mg/kg | 0.003 µg/mL (≈ 0.00738 µM) | 2 mg/kg | 0.013 µg/mL (≈ 0.032 µM) | 5 mg/kg | 0.05 µg/mL (≈ 0.123 µM) | 0.003 µg/mL (≈ 0.00738 µM) | 0.2 µg/mL (≈ 0.492 µM) | 0.05 µg/mL (≈ 0.123 µM) | 0.025 µg/mL (≈ 0.0615 µM) | 0.1 µg/mL (≈ 0.246 µM) | 3 mg/kg | 0.013 µg/mL (≈ 0.032 µM)
5 | CCNCC1CCN(c2nc3c(cc2F)c(=O)c(C(=O)O)cn3-c2ccc(F)cc2F)C1 (configuration not stated) | 0.4 µg/mL (≈ 0.896 µM) | 6 mg/kg | 0.1 µg/mL (≈ 0.224 µM) | 4 mg/kg | 0.1 µg/mL (≈ 0.224 µM) | 8 mg/kg | 0.2 µg/mL (≈ 0.448 µM) | 0.025 µg/mL (≈ 0.056 µM) | 1.6 µg/mL (≈ 3.58 µM) | 0.2 µg/mL (≈ 0.448 µM) | 0.2 µg/mL (≈ 0.448 µM) | 0.8 µg/mL (≈ 1.79 µM) | 3 mg/kg | 0.1 µg/mL (≈ 0.224 µM)
6 | NCC1CCN(c2c(F)cc3c(=O)c(C(=O)O)cn(C4CC4)c3c2F)C1 (configuration not stated) | 0.05 µg/mL (≈ 0.138 µM) | 6 mg/kg | 0.006 µg/mL (≈ 0.0165 µM) | 1 mg/kg | 0.013 µg/mL (≈ 0.0358 µM) | 4 mg/kg | 0.025 µg/mL (≈ 0.0688 µM) | 0.003 µg/mL (≈ 0.00826 µM) | 0.2 µg/mL (≈ 0.55 µM) | 0.013 µg/mL (≈ 0.0358 µM) | 0.013 µg/mL (≈ 0.0358 µM) | 0.1 µg/mL (≈ 0.275 µM) | 0.4 mg/kg | 0.003 µg/mL (≈ 0.00826 µM)
7 | CCNCC1CCN(c2cc3c(c(N)c2F)c(=O)c(C(=O)O)cn3C2CC2)C1 (configuration not stated) | 0.4 µg/mL (≈ 1.03 µM) | 90 mg/kg | 0.05 µg/mL (≈ 0.129 µM) | 3 mg/kg | 0.2 µg/mL (≈ 0.515 µM) | > 100 mg/kg | 0.1 µg/mL (≈ 0.257 µM) | 0.025 µg/mL (≈ 0.0644 µM) | 1.6 µg/mL (≈ 4.12 µM) | 0.1 µg/mL (≈ 0.257 µM) | 0.05 µg/mL (≈ 0.129 µM) | 0.8 µg/mL (≈ 2.06 µM) | 11 mg/kg | 0.1 µg/mL (≈ 0.257 µM)
8 | CC(N)C1CCN(c2cc3c(c(N)c2F)c(=O)c(C(=O)O)cn3C2CC2)C1 (mixture of isomers) | 0.05 µg/mL |  | 0.003 µg/mL |  | 0.05 µg/mL | 18 mg/kg | 0.025 µg/mL | 0.003 µg/mL | 0.4 µg/mL | 0.025 µg/mL | 0.013 µg/mL | 0.1 µg/mL | 4 mg/kg | 0.003 µg/mL
9 | CCNCC1CCN(c2c(F)cc3c(=O)c(C(=O)O)cn(C4CC4)c3c2C(F)(F)F)C1 (configuration not stated) |  | 5 mg/kg |  | 2 mg/kg |  | 2 mg/kg |  | 0.025 µg/mL (≈ 0.0566 µM) |  |  |  |  | 1 mg/kg | 
10 | COc1c(N2CCC(CN)C2)c(F)cc2c(=O)c(C(=O)O)cn(C3CC3)c12 (configuration not stated) | 0.1 µg/mL (≈ 0.266 µM) |  | 0.003 µg/mL (≈ 0.00799 µM) |  | 0.025 µg/mL (≈ 0.0666 µM) | 11 mg/kg | 0.05 µg/mL (≈ 0.133 µM) | 0.003 µg/mL (≈ 0.00799 µM) | 0.8 µg/mL (≈ 2.13 µM) | 0.05 µg/mL (≈ 0.133 µM) | 0.013 µg/mL (≈ 0.0346 µM) | 0.1 µg/mL (≈ 0.266 µM) | 0.6 mg/kg | 0.003 µg/mL (≈ 0.00799 µM)
11 | CN[C@H](C)[C@@H]1CCN(c2c(F)cc3c(=O)c(C(=O)O)cn(C4CC4)c3c2C(F)(F)F)C1 | 1.6 µg/mL (≈ 3.62 µM) |  | 0.05 µg/mL (≈ 0.113 µM) |  | 0.05 µg/mL (≈ 0.113 µM) | 3 mg/kg | 0.2 µg/mL (≈ 0.453 µM) | 0.025 µg/mL (≈ 0.0566 µM) | 6.3 µg/mL (≈ 14.3 µM) | 0.4 µg/mL (≈ 0.906 µM) | 0.1 µg/mL (≈ 0.227 µM) | 3.1 µg/mL (≈ 7.02 µM) | 2 mg/kg | 0.05 µg/mL (≈ 0.113 µM)
12 | NCC1CCN(c2nc3c(cc2F)c(=O)c(C(=O)O)cn3-c2ccc(F)cc2F)C1 (configuration not stated) | 0.1 µg/mL (≈ 0.239 µM) |  | 0.025 µg/mL (≈ 0.0598 µM) |  | 0.05 µg/mL (≈ 0.12 µM) | 10 mg/kg | 0.05 µg/mL (≈ 0.12 µM) | 0.013 µg/mL (≈ 0.0311 µM) | 0.4 µg/mL (≈ 0.956 µM) | 0.05 µg/mL (≈ 0.12 µM) | 0.025 µg/mL (≈ 0.0598 µM) | 0.2 µg/mL (≈ 0.478 µM) | 1 mg/kg | 0.025 µg/mL (≈ 0.0598 µM)
